Data on four compounds can be found in paper PMC8645912 (ESMO Open, 2021).

Values joined by “and” are separate entries in the source; they are usually repeats but may differ in a detail not shown here. Equal values may be shown once. Read-outs that look alike come from different tables or passages of the source. Where only a bound is given, the exact number is not on record here.

Series [1] concerns metastatic renal cell carcinoma. To be noted: mRCC; cited from earlier work.
A short description of series [2]: Adverse events in the study cohort. It counts as in vivo, human. The essentials: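 Clinical examination and blood tests every 4-6 weeks. Adverse events graded by CTCAE v5.0. Relevant toxicity defined as grade 3-4, or grade 2 requiring dose reduction or discontinuation. Each patient counted once for toxicity.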
The test system of series [3] is metastatic renal cell carcinoma. To be noted: CheckMate 9ER PK/PD study, Cavg up to day 1 of cycle 7; cited from earlier work.
Series [4] in a line: Cabozantinib plasma PK monitoring. It counts as in vivo, human.
The conditions of series [5]: cited from earlier work.
The conditions of series [6]: cited from earlier work. The source holds these as a separate data set.
For series [7] the following is noted: cited from earlier work. This is another data set of the same source.
The nature of series [8]: PK/PD relation for efficacy: cabozantinib PK at progressive disease. It counts as in vivo, human. To be noted: human, plasma, oral.
Series [9] concerns metastatic renal cell carcinoma. The description is as above. It counts as in vivo, human.
Series [10] shares this test system. To be noted: METEOR trial; cited from earlier work.
Series [11] shares this test system. To be noted: CABOSUN trial, cited from earlier work.
The format of series [12] is in vivo, human. Conditions: for AUC: human, plasma, oral.
The mark [13] stands for this setting: most frequent G3 toxicities, of the 30 patients.
[14] abbreviates: of the 30 patients with relevant toxicity.
Setting [15] is: SD/PR patients (disease control).
The mark [16] stands for this setting: patients with progressive disease (PD).
Where [17] appears, read: patients with relevant toxicity.
Where [18] appears, read: patients without relevant toxicity.

As to `CNC(=O)c1ccccc1Sc1ccc2c(/C=C/c3ccccn3)n[nH]c2c1` [Axitinib], in series [1], the “AUC at 4 weeks from treatment start associated with better OS and PFS” value is > 300 ng·h/mL and 154 to 620 ng·h/mL; the “Css,trough associated with longer OS” value was “• >5 ng/ml associated with longer OS”; the “Css,trough associated with ≥G2 asthenia” value was more than 7.1 ng/mL.
As for `CCN(CC)CCNC(=O)c1c(C)[nH]c(/C=C2\C(=O)Nc3ccc(F)cc32)c1C` [Sunitinib], in series [1], the AUCss and efficacy result is given as “• Lower in PD patients compared with AUCss at treatment start”; the “AUCss associated with higher grade 3-4 toxicity” value is “• >2150 ng/ml/h higher grade 3-4 toxicity”; the “Css,trough associated with longer PFS and TTF” value is less than 100 ng/mL; the “Css,trough associated with worse outcomes” value was more than 100 ng/mL.
In the case of `Cc1ccc(Nc2nccc(N(C)c3ccc4c(C)n(C)nc4c3)n2)cc1S(N)(=O)=O` [Pazopanib], in series [1], the “Css,trough associated with PD” value is less than 15 µg/mL; the “Css,trough associated with PR/SD” value is not below 15 µg/mL; the “Css,trough associated with longer PFS and greater tumor shrinkage” value was not below 20.5 µg/mL.
In [2] (setting [13]), `COc1cc2nccc(Oc3ccc(NC(=O)C4(C(=O)Nc5ccc(F)cc5)CC4)cc3)c2cc1OC` [cabozantinib] returned a G3 cutaneous rash of 16.7%. Further, in series [2] (setting [13]), the “G3 hand-foot syndrome (HFS)” value came out at 26.7%. In series [2] (setting [13]), this compound returned a G3 hypertension of 50%. The same compound had a G3 vomiting in series [2] (setting [13]) of 10%. In series [2] (of 76 patients, at data cut-off), the “Number of patients who experienced a relevant toxicity” value was found to be 30 patients. Also, the “Patients with G2 event requiring a dose reduction (DR)” value in [2] (setting [14]) was 20%. The “Patients with G2 event requiring a drug discontinuation (DD)” value in series [2] (setting [14]) stood at 26.7%. The “Patients with at least one G2 event requiring a DD or a DR” value in series [2] (setting [14]) amounted to 46.7%. Besides, the “Patients with at least one G3 toxicity” value in series [2] (setting [14]) was 53.3%. For the same compound, in [2] (study cohort), the G4 toxicity entry is recorded as “No patient”. In addition, in series [3], the “Effect of average cabozantinib concentration (Cavg) on PFS” value is on record as “no effect”. Moreover, the “Mean Ctrough at 40 mg daily (SD)” value in [4] (40 mg daily) is on record as 565 (283) ng/ml. In addition, the “Median Ctrough at 40 mg daily (IQR)” value in [4] (40 mg daily) is listed as 477 (366-649) ng/ml. In series [4] (60 mg daily), the “Mean Ctrough at 60 mg daily (SD)” value was 667 (375) ng/ml. The “Median Ctrough at 60 mg daily (IQR)” value in series [4] (60 mg daily) was 564 (402-777) ng/ml. For the same compound, the AUC in [4] (human, plasma, oral, Mean AUC (SD), whole population, from population PK model) is 20900 ng·h/mL; in [8] (Mean AUC (SD), SD/PR patients (disease control)), 24600 ng·h/mL; in series [8] (Mean AUC (SD), patients with progressive disease (PD)), 17700 ng·h/mL; in series [8] (Median AUC (IQR), SD/PR patients (disease control)), 20000 ng·h/mL; in series [8] (Median AUC (IQR), patients with progressive disease (PD)) it was 16000 ng·h/mL; in series [12] (Mean AUC (SD), patients with relevant toxicity), 28600 ng·h/mL. Further, the AUC came to 19800 ng·h/mL in series [12] (Mean AUC (SD), patients without relevant toxicity); 21000 ng·h/mL in [12] (Median AUC (IQR), patients with relevant toxicity); 16000 ng·h/mL in series [12] (Median AUC (IQR), patients without relevant toxicity). In addition, the “Median measured cabozantinib plasma concentration” value in [4] (median daily dose 40 mg, median time 38 weeks) amounted to 500 ng/mL. In addition, the “Median Ctrough (IQR)” value in [4] (whole population) is 500.2 (365.5-742.5) ng/ml; in series [9] (setting [16]), 406 ng/mL; in series [12] (setting [17]), 693 ng/mL; in series [12] (setting [18]), 521 ng/mL. The “Mean Cmeas (measured blood concentration)” value in series [4] (whole population, 76 mRCC patients, steady state, at least 8 h from last dose) came to 598.3 ng/mL. Moreover, the “Mean Ctrough (SD)” value in series [4] (whole population, Ctrough estimated from Cmeas by formula) is 597.7 ng/ml and 597.7 (363.9) ng/ml; in series [9] (setting [15]), 788.5 ng/mL; in [9] (setting [16]), 465.6 ng/mL; in [12] (patients with relevant toxicity (G3-4, or G2 requiring DR or DD)) it was 950.2 ng/mL; in series [12] (setting [18]), 574.1 ng/mL. The “Mean Cl/F (SD)” value amounted to 2.5 L/h in series [4] (whole population, from population PK model); 2.01 L/h in series [9] (setting [15]); 2.86 L/h in series [9] (setting [16]). In addition, the “Biopharmaceutics Classification System class” value in series [5] was “Class II”. For the same compound, the “Cellular permeability in vivo” value in series [5] was “high”. Besides, the “Individual predicted average cabozantinib concentration at steady state” value in series [6] (20 mg daily) was 375 ng/mL; in series [6] (40 mg daily), 750 ng/mL; in [6] (60 mg daily) it was 1125 ng/mL. For the same compound, the “Cl/F, patients with a lower Cl/F” value in series [6] (after oral administration) is 1.3 L/h. Besides, the “Cl/F, patients with a standard Cl/F” value in [6] (after oral administration) was 2.3 L/h. In addition, the “Effect of PPI administration on cabozantinib efficacy and clinical PK” value in series [7] is given as “no relevant effect”. Moreover, in series [9] (RECIST 1.1), the “Number of PR observed” value is 7 patients. Also, the “Ctrough threshold to detect disease progression (drug efficacy threshold)” value in [9] (ROC curve) came to 536.8 ng/mL. Also, the “Median Cl/F (IQR)” value was determined as 2.9 L/h in [9] (setting [15]) and 2 L/h in series [9] (setting [16]). For the same compound, the “Proposed target Ctrough for efficacy in TDM” value in series [9] (mRCC, real-life TDM) was more than 530 ng/mL. The “Number of patients with progressive disease” value in [9] (of 76 patients, RECIST 1.1, at data cut-off) is 35 patients and 34 patients. Further, in series [9] (of patients, RECIST 1.1), the “Patients with PR observed” value is on record as 9.2%. The “Dose reduction (DR) rate” value is 60% in series [10] and 46% in series [11]. In addition, the “Drug discontinuation (DD) rate” value is 9% in series [10] and 16% in series [11]. Also, the “Grade 3-4 adverse event rate” value is listed as 74% in series [10] and 67% in [11]. For the same compound, the “PFS, ORR and OS versus everolimus” value in series [10] was “superiority over everolimus”. In [11] (first-line mRCC), the “PFS and ORR versus first-line standard sunitinib” value is “superior to first-line standard sunitinib”. Besides, in series [12] (ROC curve), the “Ctrough threshold to detect relevant toxicity” value came out at 617.7 ng/mL. Also, the Cmeas in [12] (setting [17]) came to 732 ng/mL; in series [12] (setting [18]), 531 ng/mL.
